# In ChEMBL document CHEMBL1165965, “Synthesis and structure-activity relationships of 1,2,3,4-tetrahydropyrido[2,3-b]pyrazines as potent and selective inhibitors of the anaplastic lymphoma kinase” (Bioorg Med Chem, 2010):
# Assays:
# [1] = biological target: Activated CDC42 kinase 1 (Homo sapiens) (UniProt Q07912); assay: Inhibition of TNK2 at 1 uM
# Method in brief: (§1)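 Single-concentration screen on the Ambit KINOMEscan platform, run against a panel of 250–400 kinases. Per-kinase inhibition was also summarized as S(90), the fraction of kinases inhibited by more than 90%.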
# [2] = biological target: T1, Receptor-interacting serine/threonine-protein kinase 1 (Homo sapiens) (UniProt Q13546); assay: Inhibition of RIPK1 at 1 uM
# T1 sequence (whole entry): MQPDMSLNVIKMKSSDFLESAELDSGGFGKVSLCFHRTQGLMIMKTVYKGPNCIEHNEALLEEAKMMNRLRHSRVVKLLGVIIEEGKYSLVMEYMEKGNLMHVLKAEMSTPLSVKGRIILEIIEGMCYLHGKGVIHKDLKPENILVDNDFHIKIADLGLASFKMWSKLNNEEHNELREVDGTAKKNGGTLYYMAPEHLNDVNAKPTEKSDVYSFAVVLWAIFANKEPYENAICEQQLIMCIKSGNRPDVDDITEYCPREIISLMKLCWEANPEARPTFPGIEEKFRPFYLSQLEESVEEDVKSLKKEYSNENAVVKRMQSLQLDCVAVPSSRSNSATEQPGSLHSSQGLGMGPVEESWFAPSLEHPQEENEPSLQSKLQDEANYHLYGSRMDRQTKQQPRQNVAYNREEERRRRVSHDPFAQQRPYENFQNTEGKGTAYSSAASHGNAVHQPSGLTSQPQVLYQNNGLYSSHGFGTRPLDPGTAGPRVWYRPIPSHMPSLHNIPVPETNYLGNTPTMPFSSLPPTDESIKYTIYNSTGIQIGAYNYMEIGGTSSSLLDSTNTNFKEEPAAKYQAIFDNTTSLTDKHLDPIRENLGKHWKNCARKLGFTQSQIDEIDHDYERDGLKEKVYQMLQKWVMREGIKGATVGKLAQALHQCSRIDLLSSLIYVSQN
# [3] = tested on: eIF-2-alpha kinase GCN2 (Homo sapiens), Q9P2K8 [S808G]; assay: Inhibition of GCN2 domian 2 S808G mutant at 1 uM; method in brief: as §1
# Sequence of eIF-2-alpha kinase GCN2 (Homo sapiens), Q9P2K8 [S808G] (Q9P2K8 whole entry S808G): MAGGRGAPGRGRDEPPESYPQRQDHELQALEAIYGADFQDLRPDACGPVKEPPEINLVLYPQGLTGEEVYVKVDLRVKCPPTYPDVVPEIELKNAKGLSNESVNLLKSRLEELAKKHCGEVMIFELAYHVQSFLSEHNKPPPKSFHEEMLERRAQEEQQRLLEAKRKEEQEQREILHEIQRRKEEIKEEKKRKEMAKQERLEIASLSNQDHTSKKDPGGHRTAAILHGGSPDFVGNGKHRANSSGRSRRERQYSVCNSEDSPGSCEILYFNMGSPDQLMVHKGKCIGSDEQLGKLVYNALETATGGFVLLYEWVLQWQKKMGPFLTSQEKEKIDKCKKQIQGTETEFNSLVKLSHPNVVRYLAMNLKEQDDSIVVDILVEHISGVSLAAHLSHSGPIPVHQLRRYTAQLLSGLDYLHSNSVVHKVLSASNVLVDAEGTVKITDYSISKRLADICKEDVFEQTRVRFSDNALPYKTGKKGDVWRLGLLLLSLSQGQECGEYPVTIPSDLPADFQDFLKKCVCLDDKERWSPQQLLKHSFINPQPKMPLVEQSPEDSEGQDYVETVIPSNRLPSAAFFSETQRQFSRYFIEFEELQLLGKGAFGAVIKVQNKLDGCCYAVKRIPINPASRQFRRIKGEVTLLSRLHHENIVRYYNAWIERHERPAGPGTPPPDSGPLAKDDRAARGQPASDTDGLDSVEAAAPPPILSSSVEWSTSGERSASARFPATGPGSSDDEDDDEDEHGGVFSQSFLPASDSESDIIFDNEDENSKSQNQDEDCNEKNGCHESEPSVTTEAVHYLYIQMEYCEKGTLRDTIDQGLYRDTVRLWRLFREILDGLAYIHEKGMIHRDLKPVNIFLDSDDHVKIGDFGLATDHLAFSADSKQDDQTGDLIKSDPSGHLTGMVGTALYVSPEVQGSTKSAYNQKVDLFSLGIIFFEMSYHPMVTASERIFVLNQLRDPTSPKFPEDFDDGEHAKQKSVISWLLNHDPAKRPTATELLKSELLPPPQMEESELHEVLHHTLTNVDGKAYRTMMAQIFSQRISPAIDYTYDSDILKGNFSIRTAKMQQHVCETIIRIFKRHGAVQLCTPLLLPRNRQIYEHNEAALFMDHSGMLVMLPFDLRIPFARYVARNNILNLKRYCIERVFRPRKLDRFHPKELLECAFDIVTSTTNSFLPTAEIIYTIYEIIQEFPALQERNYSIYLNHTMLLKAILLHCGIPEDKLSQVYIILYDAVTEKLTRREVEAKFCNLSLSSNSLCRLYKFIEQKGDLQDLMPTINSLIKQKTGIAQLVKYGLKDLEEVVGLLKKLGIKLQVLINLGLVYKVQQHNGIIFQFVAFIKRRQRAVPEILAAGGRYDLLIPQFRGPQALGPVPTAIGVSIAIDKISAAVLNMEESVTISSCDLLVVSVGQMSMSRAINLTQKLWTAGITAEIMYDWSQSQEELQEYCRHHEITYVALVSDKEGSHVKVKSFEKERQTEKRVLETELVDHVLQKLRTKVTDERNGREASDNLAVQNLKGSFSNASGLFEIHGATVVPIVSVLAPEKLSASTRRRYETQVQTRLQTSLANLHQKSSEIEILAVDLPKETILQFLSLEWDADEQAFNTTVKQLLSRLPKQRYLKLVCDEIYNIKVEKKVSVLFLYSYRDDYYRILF
# [4] = biological target: T2, Bone morphogenetic protein receptor type-2 (Homo sapiens) (UniProt Q13873); assay: Inhibition of BMPR2 at 1 uM
# T2 sequence (whole entry): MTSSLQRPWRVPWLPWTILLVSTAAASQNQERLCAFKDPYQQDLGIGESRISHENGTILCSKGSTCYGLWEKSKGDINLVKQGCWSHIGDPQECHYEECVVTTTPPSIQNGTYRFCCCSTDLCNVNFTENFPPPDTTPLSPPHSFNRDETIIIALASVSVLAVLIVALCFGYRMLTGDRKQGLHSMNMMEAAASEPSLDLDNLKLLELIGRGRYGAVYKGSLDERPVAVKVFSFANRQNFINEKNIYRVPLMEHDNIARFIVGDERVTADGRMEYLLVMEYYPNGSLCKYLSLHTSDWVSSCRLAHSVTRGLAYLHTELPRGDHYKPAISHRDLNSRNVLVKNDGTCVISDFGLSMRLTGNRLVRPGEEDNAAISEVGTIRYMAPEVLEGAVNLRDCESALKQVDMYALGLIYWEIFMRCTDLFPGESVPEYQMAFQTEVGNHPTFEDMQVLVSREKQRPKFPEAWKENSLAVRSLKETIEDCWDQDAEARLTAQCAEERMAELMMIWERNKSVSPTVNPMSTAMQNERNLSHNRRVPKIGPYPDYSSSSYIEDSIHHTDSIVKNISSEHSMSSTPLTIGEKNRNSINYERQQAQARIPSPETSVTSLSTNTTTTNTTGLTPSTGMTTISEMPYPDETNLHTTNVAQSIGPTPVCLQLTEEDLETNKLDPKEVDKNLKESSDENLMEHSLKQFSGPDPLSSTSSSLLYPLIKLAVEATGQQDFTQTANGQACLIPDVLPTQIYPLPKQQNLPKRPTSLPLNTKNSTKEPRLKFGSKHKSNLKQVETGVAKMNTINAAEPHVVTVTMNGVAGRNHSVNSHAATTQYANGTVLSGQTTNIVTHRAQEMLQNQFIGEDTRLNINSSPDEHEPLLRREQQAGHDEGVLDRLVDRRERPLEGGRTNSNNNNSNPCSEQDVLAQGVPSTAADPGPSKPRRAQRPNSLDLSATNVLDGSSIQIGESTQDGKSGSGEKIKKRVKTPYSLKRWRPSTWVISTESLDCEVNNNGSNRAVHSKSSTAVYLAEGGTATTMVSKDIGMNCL
# [5] = biological target: Mitogen-activated protein kinase 10 (Homo sapiens) (UniProt P53779); assay: Inhibition of JNK3 at 1 uM; method in brief: as §1
# Sequence of Mitogen-activated protein kinase 10 (Homo sapiens) (P53779 whole entry): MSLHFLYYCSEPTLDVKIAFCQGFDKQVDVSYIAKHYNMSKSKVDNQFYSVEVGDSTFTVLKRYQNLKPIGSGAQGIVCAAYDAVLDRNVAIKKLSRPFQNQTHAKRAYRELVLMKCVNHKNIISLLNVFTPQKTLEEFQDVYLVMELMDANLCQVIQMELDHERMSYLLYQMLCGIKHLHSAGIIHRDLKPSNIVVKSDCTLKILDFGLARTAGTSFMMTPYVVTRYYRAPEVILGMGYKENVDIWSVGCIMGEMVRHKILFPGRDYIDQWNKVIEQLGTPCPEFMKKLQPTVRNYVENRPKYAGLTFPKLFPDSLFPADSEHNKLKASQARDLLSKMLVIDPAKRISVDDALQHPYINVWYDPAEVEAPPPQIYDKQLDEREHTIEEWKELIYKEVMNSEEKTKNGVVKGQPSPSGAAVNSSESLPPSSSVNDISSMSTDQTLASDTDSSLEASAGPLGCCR
# [6] = biological target: T3, Serine/threonine-protein kinase Nek9 (Homo sapiens) (UniProt Q8TD19); assay: Inhibition of NEK9 at 1 uM
# T3 sequence (whole entry): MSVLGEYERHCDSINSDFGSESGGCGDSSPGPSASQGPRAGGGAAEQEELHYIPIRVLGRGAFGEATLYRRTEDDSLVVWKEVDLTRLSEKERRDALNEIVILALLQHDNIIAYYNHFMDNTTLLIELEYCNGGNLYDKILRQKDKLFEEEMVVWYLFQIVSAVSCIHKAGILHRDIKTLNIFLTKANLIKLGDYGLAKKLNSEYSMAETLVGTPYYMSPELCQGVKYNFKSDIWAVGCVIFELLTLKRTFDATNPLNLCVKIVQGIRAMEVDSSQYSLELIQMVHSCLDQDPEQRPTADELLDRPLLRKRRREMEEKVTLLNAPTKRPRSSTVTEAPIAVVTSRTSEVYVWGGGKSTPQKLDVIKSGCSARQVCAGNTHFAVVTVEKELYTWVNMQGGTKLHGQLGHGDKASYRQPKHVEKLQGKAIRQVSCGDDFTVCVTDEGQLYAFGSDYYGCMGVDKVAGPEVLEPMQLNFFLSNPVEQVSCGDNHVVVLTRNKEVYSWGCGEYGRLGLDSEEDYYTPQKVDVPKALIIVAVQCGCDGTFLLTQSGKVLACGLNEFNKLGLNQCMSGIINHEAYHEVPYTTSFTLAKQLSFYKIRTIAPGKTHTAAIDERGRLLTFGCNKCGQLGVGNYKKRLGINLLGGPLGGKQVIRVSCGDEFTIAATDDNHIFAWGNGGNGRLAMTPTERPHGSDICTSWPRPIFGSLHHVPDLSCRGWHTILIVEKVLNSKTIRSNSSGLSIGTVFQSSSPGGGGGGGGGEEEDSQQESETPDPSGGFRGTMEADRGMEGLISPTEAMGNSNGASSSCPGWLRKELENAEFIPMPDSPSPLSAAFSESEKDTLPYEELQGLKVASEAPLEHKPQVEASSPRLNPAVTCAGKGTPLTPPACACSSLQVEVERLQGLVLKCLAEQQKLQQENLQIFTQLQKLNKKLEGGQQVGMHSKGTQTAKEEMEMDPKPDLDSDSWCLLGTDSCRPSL
# Sequence of Activated CDC42 kinase 1 (Homo sapiens) (Q07912 whole entry, looked up): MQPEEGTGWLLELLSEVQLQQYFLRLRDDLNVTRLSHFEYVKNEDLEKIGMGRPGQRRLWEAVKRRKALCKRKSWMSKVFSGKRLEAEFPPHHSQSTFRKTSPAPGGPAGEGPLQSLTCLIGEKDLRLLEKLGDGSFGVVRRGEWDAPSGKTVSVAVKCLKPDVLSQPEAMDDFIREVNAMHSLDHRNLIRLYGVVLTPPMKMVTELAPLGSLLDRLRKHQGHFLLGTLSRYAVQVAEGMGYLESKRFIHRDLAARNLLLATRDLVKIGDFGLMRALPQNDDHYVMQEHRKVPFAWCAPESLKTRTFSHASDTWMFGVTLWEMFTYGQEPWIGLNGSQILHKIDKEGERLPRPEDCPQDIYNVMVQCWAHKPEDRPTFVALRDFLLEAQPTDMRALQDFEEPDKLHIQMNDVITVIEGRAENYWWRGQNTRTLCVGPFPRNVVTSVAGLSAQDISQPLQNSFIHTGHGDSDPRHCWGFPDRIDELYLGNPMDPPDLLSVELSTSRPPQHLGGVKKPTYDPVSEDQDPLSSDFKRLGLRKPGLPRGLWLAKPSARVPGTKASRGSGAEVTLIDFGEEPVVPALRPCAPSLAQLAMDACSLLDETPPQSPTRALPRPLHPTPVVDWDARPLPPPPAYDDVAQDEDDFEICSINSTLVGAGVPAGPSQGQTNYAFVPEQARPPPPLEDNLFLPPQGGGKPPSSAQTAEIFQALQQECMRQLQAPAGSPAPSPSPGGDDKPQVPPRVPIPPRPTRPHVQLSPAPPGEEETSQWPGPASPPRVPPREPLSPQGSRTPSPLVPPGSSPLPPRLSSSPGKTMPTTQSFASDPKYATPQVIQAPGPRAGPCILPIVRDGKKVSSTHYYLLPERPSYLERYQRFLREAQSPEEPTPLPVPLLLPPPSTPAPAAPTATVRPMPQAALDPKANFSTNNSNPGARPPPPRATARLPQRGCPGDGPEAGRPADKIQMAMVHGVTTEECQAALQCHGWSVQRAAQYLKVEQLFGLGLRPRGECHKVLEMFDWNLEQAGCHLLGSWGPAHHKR
smiles,measurement,setting,value
CN1CCN(c2ccc(-c3cnc4c(c3)N(Cc3cc(Cl)ccc3Cl)CCN4)cn2)CC1,inhibition,[1],88%
same,inhibition,[2],< 50%
same,inhibition,[3],< 50%
same,inhibition,[4],< 50%
same,inhibition,[5],< 50%
same,inhibition,[6],< 50%
CN1CCN(c2ccc(-c3cnc4c(c3)N(Cc3cc(Cl)ccc3C(F)(F)F)CCN4)cn2)CC1,inhibition,[1],98%
same,inhibition,[2],< 50%
same,inhibition,[3],< 50%
same,inhibition,[4],< 50%
same,inhibition,[5],< 50%
same,inhibition,[6],< 50%
CN1CCN(c2ccc(-c3cnc4c(c3)N(Cc3c(F)ccc(F)c3Cl)CCN4)cn2)CC1,inhibition,[1],85%
same,inhibition,[2],< 50%
same,inhibition,[3],< 50%
same,inhibition,[4],< 50%
same,inhibition,[5],< 50%
same,inhibition,[6],< 50%
O=C(c1ccc(-c2cnc3c(c2)N(Cc2cc(Cl)ccc2C(F)(F)F)CCN3)cc1)N1CCC(N2CCCC2)CC1,inhibition,[1],99.8%
same,inhibition,[2],< 50%
same,inhibition,[3],< 50%
same,inhibition,[5],< 50%
same,inhibition,[6],< 50%
COC1CCN(C(=O)c2ccc(-c3cnc4c(c3)N(Cc3cc(Cl)ccc3C(F)(F)F)CCN4)cc2)CC1,inhibition,[1],97.2%
same,inhibition,[2],< 50%
same,inhibition,[3],< 50%
same,inhibition,[5],< 50%
same,inhibition,[6],< 50%
FC(F)(F)c1ccc(Cl)cc1CN1CCNc2ncc(-c3ccnc(N4CCNCC4)c3)cc21,inhibition,[1],99%
same,inhibition,[2],< 50%
same,inhibition,[3],< 50%
same,inhibition,[4],< 50%
same,inhibition,[5],< 50%
same,inhibition,[6],< 50%
CN1CCN(c2ccc(-c3cnc4c(c3)N(Cc3cc(F)ccc3F)CCN4)cn2)CC1,inhibition,[1],79%
same,inhibition,[2],< 50%
same,inhibition,[3],< 50%
same,inhibition,[4],< 50%
same,inhibition,[5],< 50%
same,inhibition,[6],< 50%
O=C(c1ccc(-c2cnc3c(c2)N(Cc2cc(Cl)ccc2C(F)(F)F)CCN3)cc1)N1CCCCC1,inhibition,[1],93.2%
same,inhibition,[2],< 50%
same,inhibition,[3],< 50%
same,inhibition,[5],< 50%
same,inhibition,[6],< 50%
CC(=O)N1CCN(c2cc(-c3cnc4c(c3)N(Cc3cc(Cl)ccc3C(F)(F)F)CCN4)ccn2)CC1,inhibition,[1],99%
same,inhibition,[2],< 50%
same,inhibition,[3],< 50%
same,inhibition,[4],< 50%
same,inhibition,[5],< 50%
same,inhibition,[6],< 50%
O=C(O)c1ccc(-c2cnc3c(c2)N(Cc2cc(Cl)ccc2C(F)(F)F)CCN3)cc1,inhibition,[1],97.4%
same,inhibition,[2],< 50%
same,inhibition,[3],< 50%
same,inhibition,[5],< 50%
same,inhibition,[6],< 50%
